pIC50: −log10 of the molar value. One block for each molecule: values may come before it.
Tests used:
[1] = Inhibition of kinesin (unknown origin) assessed as reduction in ATPase activity using microtubule as substrate measured for 5 to mins; design: species or system Homo sapiens
MCF7 = assay: Antiproliferative activity against human MCF7 cells assessed as growth percentage incubated for 72 hrs by XTT assay; assay type: functional, cell-based; settings: MCF7, 72 h
HeLa = assay: Antiproliferative activity against human HeLa cells assessed as growth percentage incubated for 72 hrs by XTT assay; assay type: functional, cell-based
[2] = Growth inhibition of human HEK293 cells assessed as cell viability at 6.25 ug incubated for 48 hrs by MTT assay relative to control; assay type: cell-based; settings: read-out: Activity
[3] = Growth inhibition of human HEK293 cells assessed as cell viability at 0.39 ug incubated for 48 hrs by MTT assay relative to control; assay type: cell-based; settings: read-out: Activity
[4] = Growth inhibition of human HEK293 cells assessed as cell viability at 25 ug incubated for 48 hrs by MTT assay relative to control; assay type: cell-based; settings: read-out: Activity
[5] = Growth inhibition of human HEK293 cells assessed as cell viability at 100 ug incubated for 48 hrs by MTT assay relative to control; assay type: cell-based; settings: read-out: Activity
[6] = Growth inhibition of human HEK293 cells assessed as cell viability at 1.56 ug incubated for 48 hrs by MTT assay relative to control; assay type: cell-based; settings: read-out: Activity
SNB-75 [7] = assay: Induction of apoptosis in human SNB75 cells assessed as necrosis at 2 uM incubated for 24 hrs by annexin V FITC and propidium iodide based flow cytometry (reference value: 0.44 %); assay type: functional
MDA-MB-435 [8] = assay: Induction of apoptosis in human MDA-MB-435 cells assessed as active caspase 3 level incubated for 2 hrs by ELISA (reference value: 1); assay type: functional
Outline: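 Active caspase-3 was measured by human sandwich ELISA. Samples were incubated on the plate for 2 h at room temperature. This was followed by 1 h with detection antibody, 30 min with anti-rabbit IgG-HRP, and 30 min with chromogen, with all steps at room temperature. Absorbance was read at 450 nm, and levels were read from a standard curve.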

SNB-75 [9] = assay: Cell cycle arrest in human SNB75 cells assessed as accumulation in G0/G1 phase at 2 uM incubated for 24 hrs by propidium iodide based flow cytometry (reference value: 55.62 %); assay type: functional
Outline: (§1)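 SNB-75 cells were exposed to 2 µM for 24 h at 37 °C, 5% CO2, then washed with PBS and fixed in 70% ethanol on ice for 15 min. They were stained 1 h at room temperature with 50 µg/mL propidium iodide, 0.1 mg/mL RNase A and 0.05% Triton X-100. DNA content was read by flow cytometry to give the % of cells in pre-G1, G0/G1, S and G2/M.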

[10] = biological target: Kinesin-like protein KIF11 (Homo sapiens, UniProt P52732); assay: Inhibition of recombinant human His-tagged Eg5 (1 to 368 residues) assessed as reduction in ATPase activity by […] based assay
SNB-75 [11] = assay: Cell cycle arrest in human SNB75 cells assessed as accumulation in S phase at 2 uM incubated for 24 hrs by propidium iodide based flow cytometry (reference value: 33.92 %); assay type: functional; outline: as §1
SNB-75 [12] = assay: Induction of apoptosis in human SNB75 cells assessed as early apoptotic cells at 2 uM incubated for 24 hrs by annexin V FITC and propidium iodide based flow cytometry (reference value: 0.82 %); assay type: functional
SNB-75 [13] = assay: Cell cycle arrest in human SNB75 cells assessed as accumulation in G2/M phase at 2 uM incubated for 24 hrs by propidium iodide based flow cytometry (reference value: 10.46 %); assay type: functional; outline: as §1
SNB-75 [14] = assay: Cell cycle arrest in human SNB75 cells assessed as accumulation in preG1 phase at 2 uM incubated for 24 hrs by propidium iodide based flow cytometry (reference value: 1.85 %); assay type: functional; outline: as §1
MDA-MB-435 [15] = assay: Induction of apoptosis in human MDA-MB-435 cells assessed as active caspase 9 level incubated for 2 hrs by ELISA (reference value: 1); assay type: functional
Outline: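 Caspase-9 was measured by human ELISA on cell lysates, with samples in duplicate. Samples were incubated with detection antibody for 2 h at room temperature. This was followed by 1 h with anti-rabbit IgG-HRP and 10 min with TMB substrate. After a stop solution, absorbance was read at 450 nm.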

SNB-75 [16] = assay: Induction of apoptosis in human SNB75 cells assessed as late apoptotic cells at 2 uM incubated for 24 hrs by annexin V FITC and propidium iodide based flow cytometry (reference value: 0.59 %); assay type: functional

Chain of Kinesin-like protein KIF11 (P52732 whole entry, the tested form may be a part): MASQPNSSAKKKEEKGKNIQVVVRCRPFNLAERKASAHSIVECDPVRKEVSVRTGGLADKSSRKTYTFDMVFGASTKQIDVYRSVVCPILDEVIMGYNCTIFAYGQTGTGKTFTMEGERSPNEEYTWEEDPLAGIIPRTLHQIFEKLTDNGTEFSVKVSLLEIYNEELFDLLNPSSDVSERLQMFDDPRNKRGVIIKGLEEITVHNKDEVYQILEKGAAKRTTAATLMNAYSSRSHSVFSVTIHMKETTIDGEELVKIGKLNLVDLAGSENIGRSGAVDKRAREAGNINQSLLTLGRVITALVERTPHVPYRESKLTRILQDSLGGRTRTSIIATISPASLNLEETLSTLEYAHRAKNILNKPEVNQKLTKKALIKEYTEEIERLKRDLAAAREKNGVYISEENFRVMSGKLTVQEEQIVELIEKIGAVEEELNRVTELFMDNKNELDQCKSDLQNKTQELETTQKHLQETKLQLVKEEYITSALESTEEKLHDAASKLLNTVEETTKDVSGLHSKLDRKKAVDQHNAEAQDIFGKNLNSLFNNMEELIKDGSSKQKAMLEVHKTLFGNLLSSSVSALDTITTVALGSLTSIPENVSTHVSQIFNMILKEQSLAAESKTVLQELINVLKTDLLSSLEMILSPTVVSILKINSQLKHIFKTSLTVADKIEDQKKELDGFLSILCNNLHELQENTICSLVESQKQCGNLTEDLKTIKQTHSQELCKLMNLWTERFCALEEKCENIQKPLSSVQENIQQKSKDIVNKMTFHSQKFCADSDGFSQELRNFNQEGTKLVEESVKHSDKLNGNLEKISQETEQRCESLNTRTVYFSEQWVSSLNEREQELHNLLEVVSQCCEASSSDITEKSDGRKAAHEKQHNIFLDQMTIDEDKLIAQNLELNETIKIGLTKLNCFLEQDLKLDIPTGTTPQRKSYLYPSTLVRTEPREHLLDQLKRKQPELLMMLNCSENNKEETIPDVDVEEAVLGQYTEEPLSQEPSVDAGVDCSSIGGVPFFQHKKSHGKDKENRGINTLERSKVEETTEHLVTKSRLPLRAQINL

- pIC50 [1]: 7.00
SMILES: CC1=C(C(=O)c2ccccc2)C(c2cccc(O)c2)NC(=S)N1C (centres undefined)

- pIC50 (MCF7): 4.26
- pIC50 (HeLa): 4.40
SMILES: CC1=C(C(=O)OCc2ccccc2)C(c2ccco2)NC(=O)N1 (centres undefined)

SMILES: COc1cccc2c1C(=O)c1c(O)c3c(c(O)c1C2=O)C[C@@](O)(C(=O)CO)C[C@@H]3O[C@H]1C[C@H](N)[C@H](O)[C@H](C)O1 [DOXORUBICIN]
- viability at 48 h, 6.25 ug [2]: 55.2%
- viability at 48 h, 0.39 ug [3]: 75.1%
- viability at 48 h, 25 ug [4]: 43.6%
- viability at 48 h, 100 ug [5]: 33.8%
- viability at 48 h, 1.56 ug [6]: 64.7%

- pIC50 [1]: 4.70
- pIC50 [10]: 4.70
SMILES: CCOC(=O)C1=C(C)NC(=S)NC1c1cccc(O)c1 (centres undefined) [MONASTROL]
- Activity (SNB-75 [7]): 2.32%
- fold change (FC) (MDA-MB-435 [8]): 6.9
- Activity (SNB-75 [9]): 29.56%
- Activity (SNB-75 [11]): 29.18%
- Activity (SNB-75 [12]): 4.72%
- Activity (SNB-75 [13]): 41.26%
- Activity (SNB-75 [14]): 22.58%
- fold change (FC) (MDA-MB-435 [15]): 11.92
- Activity (SNB-75 [16]): 15.54%
